{"source": "BindingDB's records for doi:10.1016/j.bmc.2019.03.050", "about": "(University of Illinois At Chicago, 2019)", "key": {"[1]": {"molecular_target": "T1, Replicase polyprotein 1ab (Middle East respiratory syndrome-related coronavirus (isolate United Kingdom/H123990006/2012), UniProt K9N7C7)", "T1 sequence (K9N7C7 854-2740 limits assumed)": "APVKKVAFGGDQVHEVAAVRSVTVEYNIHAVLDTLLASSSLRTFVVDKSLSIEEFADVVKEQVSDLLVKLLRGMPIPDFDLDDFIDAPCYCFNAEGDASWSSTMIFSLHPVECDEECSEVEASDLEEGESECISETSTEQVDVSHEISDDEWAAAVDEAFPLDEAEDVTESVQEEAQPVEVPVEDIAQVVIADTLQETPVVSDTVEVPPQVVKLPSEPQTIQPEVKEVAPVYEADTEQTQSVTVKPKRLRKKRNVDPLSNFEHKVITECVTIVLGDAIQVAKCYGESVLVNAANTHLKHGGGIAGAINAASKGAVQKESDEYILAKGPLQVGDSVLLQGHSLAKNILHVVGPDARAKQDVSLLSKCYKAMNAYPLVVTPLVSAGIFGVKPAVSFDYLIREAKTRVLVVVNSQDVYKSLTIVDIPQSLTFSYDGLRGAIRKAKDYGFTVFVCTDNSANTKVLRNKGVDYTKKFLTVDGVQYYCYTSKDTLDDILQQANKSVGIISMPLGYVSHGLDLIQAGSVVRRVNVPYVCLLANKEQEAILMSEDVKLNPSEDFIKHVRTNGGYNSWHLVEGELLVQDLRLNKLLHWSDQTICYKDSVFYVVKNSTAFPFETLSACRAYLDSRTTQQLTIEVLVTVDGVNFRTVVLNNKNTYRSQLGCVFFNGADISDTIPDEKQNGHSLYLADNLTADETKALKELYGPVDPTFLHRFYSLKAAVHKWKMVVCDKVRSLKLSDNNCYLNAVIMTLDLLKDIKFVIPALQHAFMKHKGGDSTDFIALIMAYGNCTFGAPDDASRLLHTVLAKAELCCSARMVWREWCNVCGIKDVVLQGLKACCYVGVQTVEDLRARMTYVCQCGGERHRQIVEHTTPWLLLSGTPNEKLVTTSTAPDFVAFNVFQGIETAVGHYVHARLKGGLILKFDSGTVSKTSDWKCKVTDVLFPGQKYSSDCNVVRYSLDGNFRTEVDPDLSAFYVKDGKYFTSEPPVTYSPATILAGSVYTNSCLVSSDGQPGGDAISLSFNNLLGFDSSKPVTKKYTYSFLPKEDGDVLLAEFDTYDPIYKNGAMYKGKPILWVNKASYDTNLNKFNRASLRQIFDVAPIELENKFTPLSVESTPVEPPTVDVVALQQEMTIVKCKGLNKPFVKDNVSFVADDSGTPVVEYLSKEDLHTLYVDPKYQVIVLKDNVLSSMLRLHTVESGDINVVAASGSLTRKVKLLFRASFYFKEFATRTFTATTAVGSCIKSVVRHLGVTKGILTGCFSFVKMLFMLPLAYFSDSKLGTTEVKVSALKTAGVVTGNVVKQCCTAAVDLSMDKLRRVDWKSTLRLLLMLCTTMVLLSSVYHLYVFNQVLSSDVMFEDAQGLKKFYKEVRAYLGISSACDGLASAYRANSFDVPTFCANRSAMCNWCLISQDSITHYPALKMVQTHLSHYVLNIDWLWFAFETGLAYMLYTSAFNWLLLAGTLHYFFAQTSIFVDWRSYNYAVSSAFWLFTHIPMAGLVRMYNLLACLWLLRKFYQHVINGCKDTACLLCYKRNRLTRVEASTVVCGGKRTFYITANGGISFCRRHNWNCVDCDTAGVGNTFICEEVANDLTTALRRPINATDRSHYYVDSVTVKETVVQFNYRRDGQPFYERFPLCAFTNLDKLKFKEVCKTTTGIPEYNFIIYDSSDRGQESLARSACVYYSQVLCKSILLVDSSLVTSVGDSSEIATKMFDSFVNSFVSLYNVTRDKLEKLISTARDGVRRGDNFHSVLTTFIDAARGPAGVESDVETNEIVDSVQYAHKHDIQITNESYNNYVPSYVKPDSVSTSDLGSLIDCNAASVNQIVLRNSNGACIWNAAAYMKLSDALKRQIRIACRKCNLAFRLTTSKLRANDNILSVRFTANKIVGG", "assay": "Binding affinity to MERS-CoV papain-like protease by SPR analysis", "outline": "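SPR on Biacore T200. Enzyme at 50 µg/mL in 10 mM sodium acetate pH 5.5 amine-coupled to CM5 chip (~10,000 RU); blank flow cells as reference. Compounds 0-50 µM (2-fold series) in PBSP + 0.5 mM TCEP, 2% DMSO, 30 µL/min, 25°C; double-referenced. KD from steady-state responses fit to rectangular hyperbola; rate constants from global 1:1 Langmuir fit.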"}, "[2]": {"molecular_target": "T1, Replicase polyprotein 1ab", "assay": "Inhibition of MERS-CoV papain-like protease using Z-Arg-Leu-Arg-Gly-Gly-AMC as substrate preincubated for 5 mins followed by substrate addition and measured for 10 mins by fluorescence assay"}, "[3]": {"molecular_target": "T1, Replicase polyprotein 1ab", "assay": "Competitive-inhibition of MERS-CoV papain-like protease using varying levels of Z-Arg-Leu-Arg-Gly-Gly-AMC as substrate by Dixon-plot analysis"}}, "note": "pIC50, pKd, pKi: −log10 of the molar value.", "data": [{"smiles": "O=C(NC1=CC=CC2C(=O)C=C(c3nn[nH]n3)OC12)c1ccc(OCCCCc2ccccc2)cc1", "note": "(stereo not drawn) [ONO-1078]", "values": [{"measurement": "pKd", "setting": "[1]", "result": 4.85}, {"measurement": "pIC50", "setting": "[2]", "result": 4.60}, {"measurement": "pKi", "setting": "[3]", "result": 3.90}]}]}
